ZTA counter: ZTA (EBV) inhibition in EBNA-1 counter-screen | P03206 | inhibition, % at 11 µM | ZTA-DNA binding, fluorescence polarization | 320,000 compounds, 0.15% hits; in the data active = inhibition above about 33%
Target sequence (P03206 whole entry, looked up): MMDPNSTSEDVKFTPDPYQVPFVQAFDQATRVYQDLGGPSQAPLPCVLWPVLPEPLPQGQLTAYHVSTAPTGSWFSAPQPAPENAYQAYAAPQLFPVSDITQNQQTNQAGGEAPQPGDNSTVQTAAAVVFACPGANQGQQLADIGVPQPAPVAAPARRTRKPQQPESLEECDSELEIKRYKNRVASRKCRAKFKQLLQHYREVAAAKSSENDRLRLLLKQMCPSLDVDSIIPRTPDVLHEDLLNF
ALR inh: human ALR oxidase inhibition via reduced H2O2; inhibition, % (concentration not given with the values); purified ALR, DTT oxidation, H2O2 HRP-luminol luminescence; 290,000 compounds, 3.8% hits; P55789;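 active = mean replicate inhibition above about 79%, with every replicate also reaching it, limit read from the data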
Target sequence (P55789 whole entry, looked up): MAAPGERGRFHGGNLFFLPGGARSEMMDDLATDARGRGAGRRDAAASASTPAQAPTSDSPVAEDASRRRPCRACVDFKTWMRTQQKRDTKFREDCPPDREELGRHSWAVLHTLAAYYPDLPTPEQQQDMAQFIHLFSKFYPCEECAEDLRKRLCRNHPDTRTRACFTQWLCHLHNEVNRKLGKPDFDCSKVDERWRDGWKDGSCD
NS3 helicase inh: HCV NS3 helicase inhibition; NS3 helicase DNA unwinding, Cy5 molecular beacon fluorescence; inhibition, % at 10.9 µM; 290,000 compounds, 0.56% hits; AID 1800;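 active = inhibition above the mean of all tested compounds plus 3 SD, set per campaign, cut at about 35% in these data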;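 also: 0% = DMSO wells and 100% = thioflavine S control wells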
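Material: hepatitis C virus NS3 helicase domain fragment enzyme; measured by: Cy5 fluorescence, 0 and 60 min reads; control set: DMSO and thioflavine S; incubation: 60 min unwinding reaction at 25 °C after ATP addition; read-out basis: % inhibition from 60/0 min fluorescence ratio, DMSO 0%, thioflavine S 100%; repeats: singlicate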
EBNA-1 inhibitor: blocks EBNA-1 binding to DNA | 300,000 compounds, 0.34% hits | EBNA-1 DNA binding, fluorescence polarization | inhibition, % at 14.8 µM; in the data active = inhibition above about 28%
PfM18AAP inh: PfM18AAP enzyme inhibition. 290,000 compounds, 1.2% hits. inhibition, % at 7.35 µM. recombinant PfM18AAP, H-Glu-NHMec fluorogenic cleavage;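 active = inhibition above the campaign mean inhibition over all tested compounds plus 3 SD, cut at about 28% in these data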;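 also: 0% = plate median of test compound wells and 100% = 2 mM ZnCl2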
HCV core dimer: blocks dimerization of HCV core protein. TR-FRET GST/Flag-core106 dimerization, 1536-well. inhibition, % at 5 µM. 300,000 compounds, 0.33% hits. AID 1899;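 active = inhibition above the mean of all tested compounds plus 3 SD, set per screening campaign, cut at about 45% in these data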
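System: GST-tagged and Flag-tagged HCV core protein residues 1-106 / Input: core106 proteins, GST 13.5 nM and Flag 17 nM / Buffer or medium: KF-containing HEPES buffer, pH 7.45, DTT, CHAPS, BSA / Probe or stimulus: Eu-anti-GST and XL665-anti-Flag labelled anti-tag antibodies / Schedule: 4 h, 22.5 °C incubation / Technique: TR-FRET 671 and 617 nm emission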
NS3 hel confirm: confirmation of Hepatitis C virus NS3 helicase inhibitors; 1,600 compounds, 31% hits; AID 1943; inhibition, % at 10.9 µM; shares compounds with NS3 helicase inh; NS3 helicase DNA unwinding, Cy5 molecular beacon fluorescence;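 active = inhibition above the mean of all tested compounds plus 3 SD, cutoff set per campaign, cut at about 36% in these data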
FID counter trip: displaces DNA intercalator in HCV helicase counter-screen; shares compounds with NS3 helicase inh; DNA fluorescent intercalator displacement, fluorescence; inhibition, % at 7.9 µM; 1,600 compounds, 4% hits; AID 1945; in the data active = inhibition above about 37%;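 also: 0% = vehicle and 100% = reference compound; higher means more displacement of ethidium bromide from the DNA hairpin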
DNA FID DR: counter-screen for HCV NS3 helicase inhibitors: DNA intercalator displacement dose response; shares compounds with NS3 helicase inh; fluorescent intercalator displacement from DNA, fluorescence; IC50, µM; 120 tested, under 10 active; call rule not given here
Starred values were filed as active, the others as inactive; i = inactive; . = no result given; + = active, no number. This is a sample that favours compounds with a hit; in the whole collection about 5.2% have one here.

SMILES	ZTA counter	ALR inh	NS3 helicase inh	EBNA-1 inhibitor	PfM18AAP inh	HCV core dimer	NS3 hel confirm	FID counter trip	others
Cc1cc(C)nc(Nc2ccc(N3CCCC3)cc2)n1	-21	34	-3	1	-2	-20	.	.
O=c1c2c(-c3ccco3)csc2nc(SCc2cn3cccnc3n2)n1-c1ccccc1	12	8	62*	0	2	66*	94*	8	DNA FID DR=>79
CNc1ccc(Br)cc(C(=O)/C=C/c2cccc(Cl)c2Cl)c1=O	.	.	37*	.	18	.	68*	24	DNA FID DR=>79
CC1Cc2ccccc2N1C(=O)CCS(=O)(=O)c1ccc2c(c1)NC(=O)CS2 (centres undefined)	-1	-1	4	0	2	-5	.	.
CCCCOc1ccc(C2C(C(=O)c3ccc(C)o3)=C(O)C(=O)N2Cc2ccco2)cc1 (centres undefined)	9	9	69*	6	12	36	135*	-49	DNA FID DR=>79
Cc1cc(-c2csc(NC(=O)c3ccc(C#N)cc3)n2)c(C)n1Cc1ccco1	-9	-5	58*	-4	12	49*	1	12
CCN(Cc1nc2ccccc2c(=O)[nH]1)C(=O)COc1ccccc1-c1ccccc1	4	-4	.	.	.	.	.	.
CC(=O)Nc1ccc(SCC(=O)O)cc1	-9	53	5	-4	-1	3	.	.
CC(C)CN(C(=O)c1ccc(C(F)(F)F)cc1)c1c(N)n(CC(C)C)c(=O)[nH]c1=O	-3	-5	6	-1	-2	-4	.	.
O=S(=O)(NC1CCCCC1)c1ccc(Cl)s1	6	-1	52*	-12	-2	-6	0	6
COc1ccccc1NC(=O)CCS(=O)(=O)c1ccc2c(c1)NC(=O)C(C)S2 (centres undefined)	4	1	46*	6	23	-11	-14	-17
CCC(=O)c1ccc(OCC(=O)Nc2ccccc2N2CCCCC2)cc1	-13	-12	-1	-14	-2	-1	.	.
COc1ccc(CN(C(=O)Cc2c[nH]c3ccccc23)C(C(=O)NC2CCCCC2)c2ccc(C)o2)cc1 (centres undefined)	-13	-1	65*	-8	4	10	11	-22
Cc1ccc(S(=O)(=O)c2nc(Cc3ccccc3)oc2N2CCOCC2)cc1	-1	60	.	.	.	.	.	.
Cc1cc(C)c(C(=O)CSc2nnc(-c3ccccc3Br)o2)cc1C	.	.	39*	.	-3	.	0	3
O=C(CSc1ccccc1)NC1=NCCS1	-6	-8	0	-4	-2	-8	.	.
CCCN(C(=O)CCNC(=O)Cn1cnc2ccccc2c1=O)c1cccc(C)c1	-14	0	1	4	3	-18	.	.
O=C(O)c1c(C(=O)N2N=C3/C(=C/c4ccccc4)CCCC3C2c2ccccc2)cccc1[N+](=O)[O-] (centres undefined)	23	-1	49*	6	13	20	69*	-6
COCCCNS(=O)(=O)c1cc2c3c(c1)C(C)C(=O)N3CCC2 (centres undefined)	-7	-14	-1	-29	-6	-3	.	.
C/C(CC(=O)N1CCCC1)=N\NC(=O)c1cc2ccccc2cc1O	-5	7	45*	-14	5	0	5	-5
OCc1cc(Br)ccc1OCc1nc2ccccc2s1	-22	4	38*	-6	6	-12	-4	-15
Cc1ccc(NC(=O)CCS(=O)(=O)c2cccc3nonc23)cc1Cl	-4	.	42*	-3	4	-13	-11	3
Cc1ccc(C(=O)C2=C(O)C(=O)N(Cc3ccco3)C2c2cccc(Br)c2)o1 (centres undefined)	3	17	101*	0	19	21	92*	-33
Cc1ccc2cc3c(NC(=O)C4CCCO4)nn(CC(C)C)c3nc2c1 (centres undefined)	-3	0	-2	-2	-1	-3	.	.
Cc1cc(C)c(C(=O)COC(=O)c2ccc(NC(=O)CC#N)cc2)cc1C	-3	16	5	-5	1	29	.	.
SMILES	ZTA counter	ALR inh	NS3 helicase inh	EBNA-1 inhibitor	PfM18AAP inh	HCV core dimer	NS3 hel confirm	FID counter trip	others
CCN(CC)CCN1C(=O)C(=O)/C(=C(/O)c2ccc(S(=O)(=O)N3CCOCC3)cc2)C1c1ccc(C)cc1 (centres undefined)	7	1	4	-12	5	4	.	.
CCC(C(=O)O)n1nnc(-c2ccc(-c3ccc(OC)cc3)cc2)n1 (centres undefined)	11	7	39*	-13	-8	-5	62*	-21	DNA FID DR=>79
Cc1ccc(C(=O)O)cc1-c1ccc(/C=C2\SC(=O)N(CC(=O)Nc3ccccc3)C2=O)o1	8	0	38*	8	-6	12	78*	2	DNA FID DR=>79
O=C(O)c1cc(N/N=C/C=C/c2ccccc2[N+](=O)[O-])ccc1Cl	8	99*	43*	12	19	-5	52*	-3
CC(C)(C)C(=O)C[n+]1ccc(C(N)=O)cc1	-26	18	47*	-11	-7	-8	-1	2
COc1cc(Nc2nc(-c3ccccc3)c3cc(C)ccc3n2)cc(OC)c1OC	2	.	13	4	-8	16	.	.
CC(=O)Oc1ccc(C(=O)[C@H]2[C@H]3C(=O)N(c4ccc(C)cc4)C(=O)[C@H]3[C@@H]3C=CC=NN32)cc1	-25	1	34	-8	1	45	.	.
O=C(CSC(=S)N1CCN(c2ccccc2)CC1)Nc1nc(-c2ccccc2)c(-c2ccccc2)o1	-3	1	4	-2	0	2	.	.
COc1ccc(/C=c2\s/c(=C/C(=O)c3ccc(C)cc3)[nH]c2=O)cc1OC	4	3	59*	-5	3	-2	11	4
CC1=CC(C)(C)Nc2ccc(OC(=O)CN3C(=O)c4cccc5cccc(c45)C3=O)cc21	-6	-6	39*	-11	18	7	-14	1
Cc1c(C)n2c(SCC(=O)NCc3ccc4c(c3)OCO4)nnc2[nH]c1=O	-3	2	.	-4	.	-1	.	.
O=C(CN1CCN(S(=O)(=O)c2cccc(F)c2)CC1)Nc1ccnn1C1CCCC1	-8	-4	.	.	.	.	.	.
COc1ccc(Nc2nccc(-c3ccc(C#N)cc3)n2)cc1	-10	-14	37*	0	3	-8	-6	-7
COc1cc2cc3c(N)c(C(=O)Nc4sc(C)c(C)c4C#N)sc3nc2cc1OC	6	39	37*	4	16	3	50*	-14	DNA FID DR=>79
O=[N+]([O-])c1cc2c(c(CSc3nnnn3-c3ccc(O)cc3)c1)OCOC2	0	-2	1	-3	5	3	.	.
c1coc(-c2nc(-c3ccco3)c(-c3ccco3)nc2-c2ccco2)c1	76*	13	116*	38*	60*	73*	93*	38*
